Laboratory results from PMC8103808 (Journal of medicinal chemistry, 2020).
“Also recorded” adds a separate entry of the source. Each block holds one compound with its values, some of them ahead of it.

Tests used:
PDIA1 [1] = target: T1, PDIA1 (Homo sapiens, UniProt P07237); assay: Glutathione competition in PDI reductase assay; assay type: biochemical; settings: 5 mM GSH
U−118 MG cells = assay: Colony formation assay with or without BSO pretreatment; assay type: cell-based, human; settings: BSO pretreatment 24 h
How it was run: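 U-118 MG cells grown in RPMI-1640 with 10% FBS were seeded at 600 cells/well and allowed to attach. Serial dilutions of buthionine sulfoximine were added 24 h later, with pretreatment overnight (24 h per legend), then serial dilutions of test compound. Cells were cultured 10–14 days until colonies formed, stained 1 h with crystal violet/formaldehyde/methanol, washed with water and imaged.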

PDI [2] = target: T2, PDI (Homo sapiens, UniProt P07237); assay: Protein mass spectrometry; assay type: binding; settings: 10 μM PDI, 100 μM DTT, 100 μM compound
How it was run: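 Recombinant human PDI (10 μM) was incubated with 100 μM test compound and 100 μM DTT for 30 min before injection for Q-TOF intact-protein mass spectrometry to detect covalent adducts.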

U−87 MG cells [3] = assay: MTT growth inhibition assay in U-87 MG cells; assay type: cell-based; settings: Homo sapiens, read-out: MTT (% inhibition at 30 μM)
How it was run: (§1)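 Cells were grown at 37 °C, 5% CO₂ in 10% FBS medium: DMEM for U-87 MG, RPMI-1640 for A-172. Duplicate wells of 3000–5000 cells were attached overnight, then exposed to 30 μM test compound for 72 h. MTT (3 mg/mL) was added for 4 h at 37 °C and formazan dissolved in DMSO before reading A570. Inhibition (%) = [1−(At−Ab)/(Ac−Ab)]×100.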

U−87 MG cells [4] = assay: Bromouridine nascent RNA sequencing; assay type: cell-based, human; settings: 20 μM, 4 h; GSEA
A-172 cells = assay: MTT growth inhibition assay in A-172 cells; assay type: cell-based; settings: Homo sapiens, A 172, read-out: MTT (% inhibition at 30 μM)
How it was run: as §1

PDIA1 [5] = target: T1, PDIA1; assay: PDI reductase assay; assay type: biochemical
PDI [6] = target: T2, PDI; assay: Gel-based competition with fluorescent probe PACMA57; assay type: binding; settings: 100 μM compound
PDI [7] = target: T2, PDI; assay: kinact/KI determination in PDI reductase assay with reduced PDI; assay type: biochemical
PDI H256A mutant = PDI H256A mutant (Homo sapiens, UniProt P07237, H256A); assay: PDI reductase assay with H256A mutant; assay type: biochemical; settings: Histidine 256 in b′ domain mutated to alanine
How it was run: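 H256A PDI was made by site-directed mutagenesis, expressed in BL21(DE3) and purified like wild type. Enzyme (0.4 μM or 50 nM) was preincubated with test compound for 1 h at 37 °C in 100 mM sodium phosphate, 2 mM EDTA, 8 μM DTT, pH 7.0. DTT (500 μM; 125 μM for 50 nM enzyme) and 130 μM bovine insulin were added, and reduction proceeded at room temperature. Insulin B-chain aggregation was read at 620 nm, and activity calculated from ΔOD over 60 min (180 min for 50 nM).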

PDI [8] = target: T2, PDI; assay: Reversibility; assay type: biochemical; settings: for PDI activity recovery after 100-fold dilution: 50 μM compound with 40 μM PDI, 3 h at room temperature; for PDI activity recovery after dilution: compound concentrations 10 times that of the protein
PDIA2 [9] = target: T3, PDIA2 (Homo sapiens, UniProt Q13087); assay: PDI reductase assay with PDIA2; assay type: biochemical
T3 sequence (Q13087 22-525): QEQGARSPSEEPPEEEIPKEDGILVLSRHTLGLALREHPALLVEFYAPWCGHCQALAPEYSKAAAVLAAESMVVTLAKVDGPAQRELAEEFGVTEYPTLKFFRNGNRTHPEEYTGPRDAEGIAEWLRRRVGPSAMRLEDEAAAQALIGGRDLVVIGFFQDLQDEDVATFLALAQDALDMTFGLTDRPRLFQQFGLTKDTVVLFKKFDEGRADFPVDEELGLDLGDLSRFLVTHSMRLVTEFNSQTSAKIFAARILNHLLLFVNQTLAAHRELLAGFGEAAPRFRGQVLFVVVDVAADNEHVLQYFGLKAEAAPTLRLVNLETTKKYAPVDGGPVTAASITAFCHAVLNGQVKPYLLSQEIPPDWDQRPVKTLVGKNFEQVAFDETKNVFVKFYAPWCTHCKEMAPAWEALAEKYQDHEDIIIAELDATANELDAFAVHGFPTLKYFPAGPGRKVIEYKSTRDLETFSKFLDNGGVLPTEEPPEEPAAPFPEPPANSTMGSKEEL

PDIA3 [10] = target: T4, PDIA3 (Homo sapiens, UniProt P30101); assay: PDI reductase assay with PDIA3; assay type: biochemical
T4 sequence (P30101 25-505): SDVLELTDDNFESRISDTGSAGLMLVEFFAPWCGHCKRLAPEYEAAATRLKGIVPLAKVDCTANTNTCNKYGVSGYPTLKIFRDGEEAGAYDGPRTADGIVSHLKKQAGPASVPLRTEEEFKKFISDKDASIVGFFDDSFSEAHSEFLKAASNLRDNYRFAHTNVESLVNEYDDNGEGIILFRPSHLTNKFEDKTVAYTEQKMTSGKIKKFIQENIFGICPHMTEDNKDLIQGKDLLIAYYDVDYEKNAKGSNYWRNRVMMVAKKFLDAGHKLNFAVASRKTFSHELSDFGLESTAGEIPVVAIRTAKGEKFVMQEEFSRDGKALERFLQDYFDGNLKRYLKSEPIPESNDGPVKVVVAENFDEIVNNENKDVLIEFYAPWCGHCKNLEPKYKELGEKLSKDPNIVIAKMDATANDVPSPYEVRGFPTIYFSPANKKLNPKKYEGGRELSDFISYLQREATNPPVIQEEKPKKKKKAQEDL

PDI b′ domain = PDI b′ domain (Homo sapiens, UniProt P07237); assay: ANS spectral scan; assay type: binding; settings: 5 μM PDI, 100 μM compound
How it was run: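 Recombinant N-terminally His-tagged human PDI, expressed in E. coli BL21(DE3) and Ni-NTA purified, at 5 μM with 100 μM test compound or matching DMSO in TBS for 1 h at 37 °C. ANS then added and incubated 20 min at 25 °C in the dark. Fluorescence spectrum recorded at Ex 370 nm, Em 400–700 nm.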

PDI [11] = target: T2, PDI; assay: Thermal shift assay; assay type: binding; settings: oxidized PDI; 100 μM compound
serum albumin = serum albumin (Bos taurus, UniProt P02769); assay: Gel-based binding in cell-free medium with fetal bovine serum; settings: cell-free medium supplemented with fetal bovine serum
How it was run: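 Cell-free DMEM, with 10% FBS added, was incubated overnight at 37 °C with 20 μM BODIPY-labelled test compound. Binding to serum albumin was assessed by in-gel imaging of the labelled protein.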

PDIA3 [12] = target: T4, PDIA3; assay: Gel-based binding assay with recombinant PDIA3; settings: recombinant protein
How it was run: (§2)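 Each protein at 3.5 µM in CelLytic M buffer was incubated with BODIPY-labelled test compound overnight at room temperature. PDIA1 and PDIA2 are recombinant human; PDIA1 is His-tagged and expressed in E. coli BL21(DE3). Samples were boiled in Laemmli or non-reducing sample buffer, resolved on 10% polyacrylamide gels, and imaged immediately for labelled protein.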

PDIA2 [13] = target: T3, PDIA2; assay: Gel-based binding assay with recombinant PDIA2; settings: recombinant protein
How it was run: as §2

PDIA1 [14] = target: T1, PDIA1; assay: Gel-based binding assay with recombinant PDIA1; settings: recombinant protein
How it was run: as §2

BSA = BSA (Bos taurus, UniProt P02769); assay: Gel-based binding assay with BSA; parameters: species or system bovine
How it was run: as §2

T1 sequence (P07237 18-508): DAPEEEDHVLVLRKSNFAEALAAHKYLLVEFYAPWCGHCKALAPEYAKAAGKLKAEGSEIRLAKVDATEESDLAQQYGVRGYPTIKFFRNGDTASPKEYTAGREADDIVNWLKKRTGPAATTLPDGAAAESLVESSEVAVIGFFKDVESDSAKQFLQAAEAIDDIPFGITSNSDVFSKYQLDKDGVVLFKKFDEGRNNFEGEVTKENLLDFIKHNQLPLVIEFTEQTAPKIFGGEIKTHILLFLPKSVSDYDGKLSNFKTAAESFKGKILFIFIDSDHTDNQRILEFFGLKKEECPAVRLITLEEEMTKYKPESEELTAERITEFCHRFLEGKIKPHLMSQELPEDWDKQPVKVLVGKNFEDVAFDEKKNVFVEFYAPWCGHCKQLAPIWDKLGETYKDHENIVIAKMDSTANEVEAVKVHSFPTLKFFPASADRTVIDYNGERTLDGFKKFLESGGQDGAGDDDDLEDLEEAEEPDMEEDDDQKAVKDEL
T2 sequence (P07237 18-508): as above
PDI H256A mutant, sequence (P07237 18-508 H256A): as the sequence (P07237 18-508) above, with H239A counted along it
serum albumin, sequence (P02769 25-607): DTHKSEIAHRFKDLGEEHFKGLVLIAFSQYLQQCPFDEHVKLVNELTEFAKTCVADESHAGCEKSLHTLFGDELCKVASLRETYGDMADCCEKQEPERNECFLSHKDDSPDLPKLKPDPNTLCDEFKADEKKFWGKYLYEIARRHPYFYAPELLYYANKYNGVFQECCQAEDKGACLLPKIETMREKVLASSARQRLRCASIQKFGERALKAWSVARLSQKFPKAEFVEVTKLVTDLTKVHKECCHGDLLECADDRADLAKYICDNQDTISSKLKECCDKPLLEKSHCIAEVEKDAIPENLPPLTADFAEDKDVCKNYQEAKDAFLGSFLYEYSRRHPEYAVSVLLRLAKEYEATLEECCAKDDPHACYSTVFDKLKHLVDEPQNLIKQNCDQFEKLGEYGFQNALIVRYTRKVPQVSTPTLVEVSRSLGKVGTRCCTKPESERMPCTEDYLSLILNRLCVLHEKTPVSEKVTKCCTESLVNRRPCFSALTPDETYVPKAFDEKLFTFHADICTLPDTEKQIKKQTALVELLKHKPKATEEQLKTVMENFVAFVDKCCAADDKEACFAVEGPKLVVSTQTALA
PDI b′ domain, sequence (P07237 18-508): as the sequence (P07237 18-508) above
BSA, sequence (P02769 25-607): as the sequence (P02769 25-607) above

Structure (SMILES): Oc1c(C(c2ccncc2)N2CCCCC2)ccc2ccoc12 (stereo not shown) [5p, 6-(Piperidin-1-yl(pyridin-4-yl)methyl)benzofuran-7-ol]
inhibition at 30 µM (U−87 MG cells [3]): 1% | effect on transcription (gene set enrichment) (U−87 MG cells [4]): upregulates transcription of genes involved in the unfolded protein response

Structure (SMILES): Oc1cc2c(cc1C(c1ccccc1)N1CCCCC1)OCO2 (stereo not shown) [6b, 6-(phenyl(piperidin-1-yl)methyl)benzo[d][1,3]dioxol-5-ol]
inhibition at 30 µM (A-172 cells): 17%

Structure (SMILES): COc1ccc(C(c2cc3c(cc2O)OCO3)N2CCOCC2)cc1OC (stereo not shown) [AS15]
kinact/KI (PDI [7]): 2600 M⁻¹ s⁻¹ | activity against H256A mutant PDI (PDI H256A mutant): retained their activity | PDI activity recovery after 100-fold dilution (PDI [8]): did not maintain the characteristics of the high concentration of inhibitor after dilution | PDI activity recovery after dilution (PDI [8]): behave like the expected irreversible inhibitor | inhibition of PDIA2 activity (PDIA2 [9]): inhibited activity of PDIA2 | inhibition of PDIA3 activity (PDIA3 [10]): could also inhibit PDIA3 activity | competition with ANS fluorescence (PDI b′ domain): did not lower the fluorescence of ANS | stabilization of PDI to thermal degradation (PDI [11]): did not stabilize PDI to thermal degradation

Structure (SMILES): CC1=CC(C)=[N+]2C1=C(c1ccc(NC(=O)c3ccc(C(c4cc5c(cc4O)OCO5)N4CCCCC4)cc3)cc1)c1c(C)cc(C)n1[B-]2(F)F (stereo not shown) [compound 15, N-(4-(5,5-Difluoro-1,3,7,9-tetramethyl-5H-4λ^4,5λ^4-dipyrrolo[1,2-c:2’,1’-f][1,3,2]diazaborinin-10-yl)phenyl)-4-((6-hydroxybenzo[d][1,3]dioxol-5-yl)(piperidin-1-yl)methyl)benzamide]
binding to serum albumin (serum albumin): bound to serum albumin | PDI inhibition in the PDI reductase assay (in words) (PDIA1 [5]): did not inhibit PDI activity

Structure (SMILES): CC1=CC(C)=[N+]2C1=C(c1ccc(C(=O)NCCNC(=O)c3ccc(C(c4cc5c(cc4O)OCO5)N4CCCCC4)cc3)cc1)c1c(C)cc(C)n1[B-]2(F)F (stereo not shown) [compound 16]
binding to serum albumin (serum albumin): bound to serum albumin | binding to PDIA3 (PDIA3 [12]): bound | binding to PDIA2 (PDIA2 [13]): bound | binding to PDIA1 (PDIA1 [14]): covalently binds; also recorded: bound | binding to BSA (BSA): bound

More lines, main results first:

covalent binding to PDI by mass spectrometry (PDI [2]): bound to PDI
Structure (SMILES): Oc1c(C(c2ccc(F)cc2)N2CCN(C(c3ccc(F)cc3)c3ccc4cncnc4c3O)CC2)ccc2cncnc12 (stereo not shown) [5d dimer]
PDI inhibition in the presence of competing glutathione (PDIA1 [1]): less sensitive to glutathione competition than the monomer | potency in colony formation assay, dependence on BSO (U−118 MG cells): more potent and its potency was not dependent on BSO addition

PDI inhibition in the presence of competing glutathione (PDIA1 [1]): maintained potency | covalent binding to PDI by mass spectrometry (PDI [2]): bound to PDI
Structure (SMILES): Oc1c(C(c2ccc(F)cc2)N2CCNCC2)ccc2cncnc12 (stereo not shown) [5d, 7-((4-Fluorophenyl)(piperazin-1-yl)methyl)quinazolin-8-ol]
potency in colony formation assay, dependence on BSO (U−118 MG cells): more sensitive to BSO addition

PDI inhibition in the PDI reductase assay (in words) (PDIA1 [5]): completely lost activity | competition with PACMA57 for binding to PDI (PDI [6]): did not compete with PACMA57
Structure (SMILES): Oc1cc2c(cc1C(c1ccc(F)cc1)N1CCCCC1)CCC2 (stereo not shown) [6f, 6-((4-Fluorophenyl)(piperidin-1-yl)methyl)-2,3-dihydro-1H-inden-5-ol]
inhibition at 30 µM (U−87 MG cells [3]): 13% | covalent binding to PDI by mass spectrometry (PDI [2]): did not demonstrate covalent binding to PDI

activity against H256A mutant PDI (PDI H256A mutant): retained their activity | PDI activity recovery after dilution (PDI [8]): too active at this ratio | inhibition of PDIA2 activity (PDIA2 [9]): inhibited activity of PDIA2 | competition with ANS fluorescence (PDI b′ domain): did not lower the fluorescence of ANS
Structure (SMILES): Oc1c(C(Nc2ccccn2)c2ccc(Cl)cc2)ccc2cccnc12 (stereo not shown) [CD343]
PDI activity recovery after 100-fold dilution (PDI [8]): did not maintain the characteristics of the high concentration of inhibitor after dilution | stabilization of PDI to thermal degradation (PDI [11]): did not stabilize PDI to thermal degradation
